# CHOP inh – blocks CHOP induction under ER stress; CHO-K1 CHOP-promoter luciferase, tunicamycin-induced, 15-18 h; inhibition, % at 10 µM; hit rate 3.8% among 220,000;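 active = compounds that reduced the stress-induced luciferase reporter signal by more than about 70% of percent inhibition, limit read from the data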;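 note: 0% = tunicamycin plus vehicle and 100% = wells without tunicamycin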
# Bfl-1 A1 inh – inhibitors of the anti-apoptotic protein A1, read as caspase activation; AID 2462; MEF A1-2A-BIM cells, Caspase-Glo 3/7 luminescence, 3 h; percent of clofoctol response, vehicle zero; hit rate 0.066% among 330,000; caspase activation, % (no concentration beside the values);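 active = over half of replicate activation scores above 10%, or exactly half above 10 with the replicate mean above 10; inconclusive = replicate mean below 10 yet half the replicates above 10; inactive = over half of replicates below 10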
# UPR CHOP act – activators of apoptotic arm of unfolded protein response (CHOP) | CHO-CHOP luciferase reporter, UPR activation, luminescence; percent of tunicamycin response over DMSO baseline | activation, % at 10 µM | hit rate 0.34% among 330,000;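 active = at 10 µM dose, activation of 40% or more, normalized to positive control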;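 note: 100% = tunicamycin at 10 µg/mL and 0% = DMSO alone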
#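 measured by = luciferase luminescence | assay system = CHO-CHOP cells, stable luciferase reporter of PERK-eIF2a-CHOP signalling | amount = 500 reporter cells seeded per well | timing = 6 h compound exposure at 37 °C after overnight seeding | controls = positive tunicamycin 10 µg/mL, negative DMSO alone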
# UPR XBP1 act – adaptive UPR (XBP1) activation | CHO-XBP1 luciferase reporter, IRE1-XBP1 UPR activation, luminescence; percent of tunicamycin response, DMSO as zero | activation, % at 20 µM | hit rate 0.33% among 330,000;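 active = versus positive control, 20 µM dose yields 30% or more activation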;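 note: 100% = tunicamycin at 10 µg/mL and 0% = DMSO only wells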
#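 Material: CHO cell line with stable XBP1 luciferase reporter; buffer or medium: F12 medium containing 10% fetal bovine serum; compound: single point, 20 µM final compound, 1% DMSO; incubation: 6 h treatment, 37 °C; measured by: glow luminescence from Steady-Glo reagent; evaluation: activation, % of tunicamycin; control set: tunicamycin high, DMSO low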
# An asterisk follows results filed as active; ? = inconclusive; / = no result given; ! = a repeat was not active. The entries come from a sample that favours hits as a whole.
SMILES,CHOP inh,Bfl-1 A1 inh,UPR CHOP act,UPR XBP1 act
CCOC(=O)c1sc(NC(=O)CSc2nc3ccccc3o2)c(C(=O)OCC)c1C,20,0,2,0
O=C1CCC2S/C(=C/Nc3ccc(C(F)(F)F)cc3)C(=O)N12 (stereo not drawn),95*,0,-9,-7
CC(=O)c1ccc(NC(=S)NC(C)c2ccc(Cl)cc2Cl)cc1 (stereo not drawn),73*,0,2,-2
COc1ccc(Nc2ncnc3sccc23)cc1OC,/,-1,-1,0
Cc1cccc(NC(=O)Nc2ccc(Cl)cc2)n1,/,1,8,2
O=C(NCCC1=CCCCC1)C1CCC(CNc2nc(=S)[nH]c3ccccc23)CC1 (stereo not drawn),94*,-1,3,10
O=C(CCCN1C(=O)/C(=C/c2ccccc2Cl)SC1=S)NNC(=O)c1ccccc1,86*,-5,-3,-3
CC1(C)CC(=O)C=C(NC2=CC3OC(c4ccccc4)OCC3OC2=O)C1 (stereo not drawn),103*,0,17,-3
O=C(NCc1cccnc1)c1cccc(S(=O)(=O)N2CCOCC2)c1,-6,0,-1,2
COc1ccc(N(C(=O)Cc2cccs2)C(C(=O)NC2CCCC2)c2ccncc2)cc1OC (stereo not drawn),/,0,-1,6
CC(C)c1cccc(C(C)C)c1NC(=O)c1ccc(OCC(=O)NCc2ccccc2)cc1,94*,1,0,2
O=C(Nc1ccccn1)c1c(O)c2cccc3c2n(c1=O)CCC3,43,1,1,7
Cc1cc(C)n2c(=O)c3ccc(Cl)cc3nc2c1C#N,-16,1,1,1
CC(=O)Nc1nc(-c2ccccc2)nc(-c2ccccc2OC(C)=O)n1,90*,-1,0,0
NC1=NC(=O)/C(=C/c2ccccc2OS(=O)(=O)c2ccccc2)S1,41,0,2,0
COc1cc(CC(=O)Nc2ncc(C)s2)cc(OC)c1OC,-3,-1,0,0
Clc1ccc(-c2nc3ccccc3nc2-c2ccccc2)cc1,74*,0,1,2
COc1cc(S(=O)(=O)NC2CCCCC2)ccc1Cl,23,0,-1,-2
CC(C)CC(=O)Nc1ccc(F)c(Cl)c1,90*,-1,1,0
CCc1ccc(NC(=O)c2c(C(=O)Nc3ccccc3)sc3nc(C)cc(=O)n23)cc1,82*,0,3,-2
Cc1ccc2[nH]c(C)c(CCNC(=O)c3cc4cc([N+](=O)[O-])ccc4oc3=O)c2c1,89*,0,-3,4
Cc1[nH]nc2c1C(c1ccc3c(c1)OCO3)C(C#N)=C(N)O2 (stereo not drawn),7,-1,0,-2
Cc1nn(-c2nc3ccccc3[nH]2)c(=O)c2ccccc12,98*,-9,/,/
O=C(Cn1c(COc2ccccc2)nc2ccccc21)Nc1cc(Cl)ccc1Cl,82*,0,3,4
O=C(Nc1cc(F)cc(F)c1)c1sc(Cl)nc1-c1ccccc1,75*,0,2,0
SMILES,CHOP inh,Bfl-1 A1 inh,UPR CHOP act,UPR XBP1 act
O=C(N/N=C/c1cccc([N+](=O)[O-])c1)c1cc(-c2ccc3c4c(cccc24)CC3)n[nH]1,-1,0,-1,-2
CC(C)c1cc(Br)ccc1OCCCN1C(=O)NC(C)(C)C1=O,73*,-1,0,1
COCCNC(=S)NNC(=O)CSCc1ccc(Cl)cc1Cl,20,0,0,-2
OC(COC(c1ccc(Cl)cc1)c1ccc(Cl)cc1)CN1CCc2ccccc2C1 (stereo not drawn),90*,1,-2,2
CCOC(=O)C1CCCN(S(=O)(=O)c2ccc3c(c2)NC(=O)CO3)C1 (stereo not drawn),/,/,-1,-2
CC(=O)Nc1nc2c(ccc3ccccc32)s1,/,0,2,-3
COc1cccc(C(=O)c2sc(NC(C)C)nc2N)c1,91*,0,-3,-4
Cc1ccc(Oc2ccc(-c3nc(N)nc(N)n3)cc2)cc1C,89*,0,2,-1
CCOC(=O)N1CCN(C(=O)c2c(-c3c(Cl)cccc3Cl)noc2C)CC1,/,-1,-1,-5
COc1ccc2cc(C(=O)NCc3ccco3)c(=Nc3ccc(C(=O)O)cc3)oc2c1,3,-1,-2,0
CCOC(=O)CSc1nc2cc(OCC)ccc2cc1C#N,93*,0,3,12
Cc1ccc(-c2ccc(/C=N/N3C(=O)C4C5C=CC(CC5)C4C3=O)o2)c([N+](=O)[O-])c1 (stereo not drawn),89*,0,5,1
COc1ccccc1Nc1nc(-c2sc(NC(=O)c3ccc([N+](=O)[O-])cc3)nc2C)cs1,41,0,3,32*
O=C(Nc1ccc2oc(-c3cccnc3)nc2c1)c1ccc(Br)o1,77*,1,0,14
CCOC(=O)c1c(C)[nH]c(O)c1C=Nc1ccc(C(F)(F)F)cc1,82*,1,6,0
Cc1csc(SCC(=O)c2cc(C)n(Cc3cccs3)c2C)n1,76*,0,-7,-5
O=C(NCCc1ccc(C(F)(F)F)cc1)C1CC(=O)N(Cc2ccccc2)C1 (stereo not drawn),/,0,11,-3
Cc1nc(C(F)(F)F)ccc1C(=O)NN1CCOCC1,/,0,-1,-3
CC(=O)NC(Cc1cccc(F)c1)C(=O)NC1CCN(C(=O)Nc2ccc(C)cc2)CC1 (stereo not drawn),/,0,1,-5
COc1ccc(Oc2nc(-c3cccnc3)nc3ccccc23)cc1,18,0,3,6
COc1cccc(Nc2ncccc2C(=O)Nc2ccccc2)c1,85*,1,-1,-2
O=C(O)CCCN1C(=O)/C(=C\c2ccco2)SC1=S,60,/,/,/
Clc1ccccc1C(c1ccccc1)(c1ccccc1)n1ccnc1,88*!,0,12,-5
Cc1cccc(NC(=S)NC(C)(C)CC(C)(C)C)c1,85*,1,1,2
CC(C)(CC(=O)N1CCN(c2ccc(Cl)cc2)CC1)CC1=NS(=O)(=O)c2ccccc2N1,71*,1,6,2
CC1Cc2ccccc2N1C(=O)CSc1nnc(-c2ccccc2)c(-c2ccccc2)n1 (stereo not drawn),22,2,-1,-3
Cc1ccc(NC(=O)Nn2cnnc2)cc1Cl,/,0,4,-1
O=C(NCC1CCCO1)c1cn(-c2ccccc2)nc1-c1ccc(F)cc1 (stereo not drawn),/,1,-1,-2

# High-throughput results: PubChem BioAssay, several laboratories
